Assay outcomes as filed in PubChem BioAssay.
Only a selection was taken, and hits are over-represented in it overall.
UPR XBP1 act: adaptive UPR (XBP1) activation | CHO-XBP1 luciferase reporter, IRE1-XBP1 UPR activation, luminescence; percent of tunicamycin response, DMSO as zero | activation, % at 20 µM | 0.33% of 330,000 active;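 active = versus positive control, 20 µM dose yields 30% or more activation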;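 note: 100% = tunicamycin at 10 µg/mL and 0% = DMSO only wells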
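Assay system: IRE1-XBP1 luciferase reporter CHO line. Input: 1000 cells/well. Buffer or medium: F12 with 10% serum. Doses: 20 µM, 1% DMSO. Times: overnight seeding at 37 °C, 6 h compound treatment at 37 °C. Technique: Steady-Glo luciferase glow luminescence, 10 min after reagent addition.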
UPR CHOP act: apoptotic UPR (CHOP) activation | activation, % at 10 µM | AID 449763 | CHO-CHOP luciferase reporter, luminescence; percent of tunicamycin response over DMSO baseline | 0.34% of 330,000 active;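 active = at 10 µM dose, activation of 40% or more, normalized to positive control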;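 note: 100% = tunicamycin at 10 µg/mL and 0% = DMSO alone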
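Test system: CHO CHOP reporter cells. Input: 500 CHO-CHOP cells per well. Medium: F12 with 10% FBS. Technique: luciferase luminescence. Measure: percent activation relative to tunicamycin control. Dosing: 10 µM compound, 0.5% DMSO. Timing: 16-18 h cell attachment, then 6 h compound exposure, 37 °C.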
Bfl-1 A1 inh: inhibitors of the anti-apoptotic protein A1, read as caspase activation | MEF A1-2A-BIM cells, Caspase-Glo 3/7 luminescence, 3 h; percent of clofoctol response, vehicle zero | caspase activation, % (no concentration beside the values) | 0.066% of 330,000 active;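 active = over half of replicate activation scores above 10%, or exactly half above 10 with the replicate mean above 10; inconclusive = replicate mean below 10 yet half the replicates above 10; inactive = over half of replicates below 10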
CHOP inhibitor: blocks CHOP induction under ER stress; CHO-K1 CHOP-promoter luciferase, tunicamycin-induced, 15-18 h; inhibition, % at 10 µM; 3.8% of 220,000 active;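 active = compounds that reduced the stress-induced luciferase reporter signal by more than about 70% of percent inhibition, limit read from the data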;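 note: 0% = tunicamycin plus vehicle and 100% = wells without tunicamycin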
UPR CHOP confirm: apoptotic UPR (CHOP) activation, confirmed; shares compounds with UPR CHOP act; CHO-CHOP cells, CHOP-luciferase reporter luminescence; percent of tunicamycin response, DMSO as zero; activation, % at 10 µM; 64% of 1,000 active; AID 463112; in the data active = activation above about 33%;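 note: 0% = DMSO wells and 100% = tunicamycin 10 µg/mL wells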
XBP1 UPR conf: confirmation of adaptive unfolded protein response (XBP1) activators; shares compounds with UPR XBP1 act; CHO-XBP1 IRE1-XBP1 luciferase reporter, luminescence; activation, % at 20 µM; 63% of 1,000 active; AID 485299;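 active = reporter signal at least 30% of the positive control's activation in two or more of four replicate wells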;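 note: plate controls were DMSO negative control for no effect and tunicamycin 10 µg/mL positive control for full effect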
Numbers without * were called inactive.

How did C=CCOc1ccc2cccc(/C=N/NC(=O)c3cc4cc([N+](=O)[O-])ccc4s3)c2c1 do in these assays?
UPR XBP1 act: 46.5*; UPR CHOP act: 54.8*; Bfl-1 A1 inh: -0.4; CHOP inhibitor: 51.8; UPR CHOP confirm: 31.8; XBP1 UPR conf: 44.9*

How did O=C1CC(Sc2nnc(-c3ccccc3)o2)C(=O)N1c1ccccc1 (stereo not given) do in these assays?
UPR XBP1 act: -5.6; UPR CHOP act: 15.3; Bfl-1 A1 inh: -0.5; CHOP inhibitor: 37.2

Results for CC(C)NC(=O)c1onc(CSc2nc3ccccc3[nH]2)c1C(=O)NC(C)C ?
UPR XBP1 act: 0.4; UPR CHOP act: -0.3; Bfl-1 A1 inh: -0.6

How did O=C(/C=C/c1ccco1)NC(=S)Nc1ccc(O)c(-c2nc3ccccc3s2)c1 do in these assays?
UPR XBP1 act: 153.0*; UPR CHOP act: 105.8*; Bfl-1 A1 inh: -0.1; CHOP inhibitor: 25.8; UPR CHOP confirm: 86.0*; XBP1 UPR conf: 286.8*

Results for Cc1ccc(NC(=O)COc2ccc(/C=C3/SC(=Nc4ccccc4)N(Cc4cccnc4)C3=O)cc2)cc1 ?
UPR XBP1 act: 63.1*; UPR CHOP act: 84.1*; Bfl-1 A1 inh: 0.0; CHOP inhibitor: 24.1; UPR CHOP confirm: 151.8*; XBP1 UPR conf: 59.9*

How did Cc1cc(N/N=C/c2ccccc2[N+](=O)[O-])nc(-n2nc(C)cc2C)n1 do in these assays?
UPR XBP1 act: 12.1; UPR CHOP act: 121.5*; Bfl-1 A1 inh: -0.7; CHOP inhibitor: 60.7; UPR CHOP confirm: 94.3*

How did COc1cc(C2N(c3ccccc3)CCN2c2ccccc2)ccc1OC(C)=O do in these assays?
UPR XBP1 act: -1.0; UPR CHOP act: 2.0; Bfl-1 A1 inh: -0.9; CHOP inhibitor: 14.3

Results for COc1ccccc1NC(=O)COC(=O)/C=C/c1cccs1 ?
UPR XBP1 act: -0.3; UPR CHOP act: -0.4; Bfl-1 A1 inh: 0.5

Results for COc1ccc(/C=N/Nc2cc(C)nc(-n3nc(C)cc3C)n2)cc1 ?
UPR XBP1 act: 8.3; UPR CHOP act: 52.2*; Bfl-1 A1 inh: 0.2; CHOP inhibitor: 61.1; UPR CHOP confirm: 32.7*

How did O=C(/C=C/c1ccc([N+](=O)[O-])cc1)/C=C/c1ccco1 do in these assays?
UPR XBP1 act: -2.1; UPR CHOP act: 56.6*; Bfl-1 A1 inh: 0.3; UPR CHOP confirm: 108.4*

What do the screens show for `COc1cc(CNc2ccc3[nH]c(=O)[nH]c3c2)cc(Br)c1OCc1ccccc1F`?
UPR XBP1 act: 2.3; UPR CHOP act: 83.4*; Bfl-1 A1 inh: 0.3; UPR CHOP confirm: 46.3*

What do the screens show for `NC(N)=N/N=C/c1ccc(OCc2ccccc2)cc1`?
UPR XBP1 act: 3.1; UPR CHOP act: 5.3; Bfl-1 A1 inh: -3.4; CHOP inhibitor: -26.1

What do the screens show for `CCCCCCCCCCn1c2c(c(=N)c3c1CCC3)CCC2`?
UPR XBP1 act: 46.9*; UPR CHOP act: 77.1*; Bfl-1 A1 inh: -0.8; CHOP inhibitor: 103.8*; UPR CHOP confirm: 69.9*; XBP1 UPR conf: 43.9*

Results for O=C(CSC(=S)N1CCCC1)c1cc(Br)cc(Br)c1O ?
UPR XBP1 act: 9.2; UPR CHOP act: 71.1*; Bfl-1 A1 inh: -0.1; CHOP inhibitor: -52.2; UPR CHOP confirm: 44.9*

How did O=C(Nc1ccc(-c2nc3cc(NC(=O)c4cccs4)ccc3o2)cc1)c1cccs1 do in these assays?
UPR XBP1 act: 147.6*; UPR CHOP act: 195.2*; Bfl-1 A1 inh: 17.4*; CHOP inhibitor: -53.9; UPR CHOP confirm: 201.6*; XBP1 UPR conf: 324.2*

How did CC1(c2ccc3ccccc3c2)NC(=O)N(CC(=O)N2CCN(c3ccccc3O)CC2)C1=O (stereo not given) do in these assays?
UPR XBP1 act: -4.5; UPR CHOP act: -0.6; Bfl-1 A1 inh: 0.1

Results for CSCC[C@H](NC(=O)OC(C)(C)C)c1nnc(SCC(=O)Nc2c(C)cccc2C)o1 ?
UPR XBP1 act: -3.2; UPR CHOP act: -1.8; Bfl-1 A1 inh: 0.5; CHOP inhibitor: 16.2
